The results in this text go back to ChEMBL document CHEMBL3259611, “Suppression of inflammatory responses by handelin, a guaianolide dimer from Chrysanthemum boreale, via downregulation of NF-κB signaling and pro-inflammatory cytokine production” (J Nat Prod, 2014).

As usually defined, the inhibition in vivo is the change of the read-out against control, counted positive when it falls. In general, inhibition refers to how much of the control response was suppressed.

Holding throughout (format): functional
Test [1] has as its system RAW264.7. Nature of the test: Antiinflammatory activity in mouse RAW264.7 cells assessed as inhibition of LPS-induced PGE2 production at 20 uM administered 1 hr prior to LPS challenge measured after 20 hrs by EIA relative to control. A digest of the protocol: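 RAW 264.7 cells plated at 3 × 10^5 cells/mL, pretreated with compound for 1 h, then stimulated with 1 μg/mL LPS for 20 h. PGE2 in the supernatant was measured by immunoassay kit. Mean ± SD of triplicates.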

Test [2] has as its system Rattus norvegicus. Nature of the test: Antiinflammatory activity in rat paw edema model assessed as inhibition of carrageenan-induced paw edema at 20 mg/kg, po administered 30 mins prior to carrageenan challenge measured after 4 hrs relative to vehicle-treated control. A digest of the protocol: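 Male Sprague–Dawley rats (150–170 g, 5 weeks old); compound dissolved in 0.5% CMC-Na and given orally 30 min before subplantar injection of 0.1 mL 1% carrageenan suspension in saline into the right hind paw, with saline injected into the left. Paw volume read by plethysmometer at 0 h and up to 6 h; n = 6.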

For test [3], the system named is Mus musculus. In words: Antiinflammatory activity in ICR mouse ear edema model assessed as inhibition of TPA-induced ear edema at 20 mg/kg, po administered 30 mins prior to TPA challenge measured after 4 hrs relative to vehicle-treated control. An outline of the steps: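 ICR mice (male, 18−20 g, 5 weeks old) dosed orally 30 min before TPA (1.0 μg in 20 μL acetone) was applied to inner and outer surfaces of the right ear. Killed by cervical dislocation after 4 h. Edema taken as the weight of a 5 mm punch biopsy of the right ear over the left. Ear homogenates were Western blotted for iNOS, COX-2 and IL-1β.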

Test [4] concerns RAW264.7. Nature of the test: Antiinflammatory activity in mouse RAW264.7 cells assessed as inhibition of LPS-induced nitric oxide production at 50 uM after 20 hrs by Griess assay relative to control. The following applies: RAW264.7, 20 h. An outline of the steps:
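Positive-control run in the same LPS (1 μg/mL, 20 h) RAW 264.7 system. Nitrite was quantified by Griess reaction at 540 nm against a sodium nitrite standard curve. Inhibition expressed relative to vehicle control.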

Take `Cc1ccc(-c2cc(C(F)(F)F)nn2-c2ccc(S(N)(=O)=O)cc2)cc1` [CELECOXIB]: the inhibition (INH) in test [1] came to 81%. `COc1ccc2c(c1)c(CC(=O)O)c(C)n2C(=O)c1ccc(Cl)cc1` [INDOMETHACIN]: the inhibition in vivo at 20 mg/kg in test [2] came to 51%; in test [3] it was 53%. On to `CNC(=N)NCCC[C@H](N)C(=O)O` [TILARGININE], for which the inhibition at 50 µM in test [4] worked out at 74%.
